Data on 39 compounds can be found in ChEMBL document CHEMBL3045055, “Synthesis and antifungal activities of carabrol ester derivatives” (J Agric Food Chem, 2012).

Values after ≈ are worked out from the molar mass of the structure shown.

For orientation: IC50 means the concentration at which inhibition is half-maximal.

This assay relates to Colletotrichum lagenaria. In words: Antifungal activity against Colletotrichum lagenaria assessed as inhibition of spore germination at 24 +/- 1 degC for 8 hr (plant disease: on leaf and fruit). It counts as functional, organism-based. The gist of the method:
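C. lagenarium isolate (Accession No. 36199, Agricultural Culture Collection of China) grown 2 weeks at 25 ± 1 °C on PDA. Conidia flooded off with sterile water, filtered through cheesecloth, and suspended in water with 0.1% (v/v) Tween 20 at 1.0 × 10^6 spore/mL by hemocytometer. Samples dissolved in methanol, diluted with sterile water to test solutions; spore germination inhibition read, IC50 derived.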
On to `C=C1C(=O)O[C@@H]2C[C@]3(C)C(CCC(C)OC(=O)c4cnc(C)cn4)[C@@H]3C[C@H]12` (some centres undefined), for which the IC50 is 20.5 µg/mL (≈ 55.3 µM).

As to `C=C1C(=O)O[C@@H]2C[C@]3(C)C(CCC(C)OC(=O)/C=C/c4ccc([N+](=O)[O-])cc4)[C@@H]3C[C@H]12` (some centres undefined), the IC50 was determined as 22.8 µg/mL (≈ 53.7 µM).

Take `C=C1C(=O)O[C@@H]2C[C@]3(C)C(CCC(C)OC(=O)/C=C/c4ccc(OC)c(OC)c4)[C@@H]3C[C@H]12` (some centres undefined): the half-inhibitory concentration (IC50) came out at 25.1 µg/mL (≈ 56.9 µM).

Turning to `C=C1C(=O)O[C@@H]2C[C@]3(C)C(CCC(C)OC(=O)c4cccc(OC)c4OC)[C@@H]3C[C@H]12` (some centres undefined) [CARABRYL 2,3-DIMETHOXYBENZOATE], the IC50 stood at 35.8 µg/mL (≈ 86.3 µM).

Consider `C=C1C(=O)O[C@@H]2C[C@]3(C)C(CCC(C)OC(=O)/C=C/C=C/C)[C@@H]3C[C@H]12` (some centres undefined) [CARABRYL 2,4-HEXADIENOATE], for which the IC50 was found to be 8.41 µg/mL (≈ 24.4 µM).

For the compound `C=C1C(=O)O[C@@H]2C[C@]3(C)C(CCC(C)OC(=O)c4ccccc4Br)[C@@H]3C[C@H]12` (some centres undefined) [CARABRYL 2-BROMOBENZOATE], the half-inhibitory concentration (IC50) was determined as 29.2 µg/mL (≈ 67.3 µM).

`C=C1C(=O)O[C@@H]2C[C@]3(C)C(CCC(C)OC(=O)c4cccnc4Cl)[C@@H]3C[C@H]12` (some centres undefined) [CARABRYL 2-CHLORONICOTINATE]: the IC50 was found to be 4.62 µg/mL (≈ 11.8 µM).

For the compound `C=C1C(=O)O[C@@H]2C[C@]3(C)C(CCC(C)OC(=O)c4ccccc4OCC)[C@@H]3C[C@H]12` (some centres undefined) [CARABRYL 2-ETHOXYBENZOATE], the IC50 was 41.6 µg/mL (≈ 104 µM).

`C=C1C(=O)O[C@@H]2C[C@]3(C)C(CCC(C)OC(=O)c4ccccc4I)[C@@H]3C[C@H]12` (some centres undefined) [CARABRYL 2-IODOBENZOATE]: the IC50 came out at 39 µg/mL (≈ 81.3 µM).

For `C=C1C(=O)O[C@@H]2C[C@]3(C)C(CCC(C)OC(=O)c4ccccc4OC)[C@@H]3C[C@H]12` (some centres undefined) [CARABRYL 2-METHOXYBENZOATE], the IC50 turned out to be 46.1 µg/mL (≈ 120 µM).

`C=C1C(=O)O[C@@H]2C[C@]3(C)C(CCC(C)OC(=O)c4ccccc4C)[C@@H]3C[C@H]12` (some centres undefined) [CARABRYL 2-METHYLBENZOATE]: the IC50 is 52.3 µg/mL (≈ 142 µM).

Regarding `C=C1C(=O)O[C@@H]2C[C@]3(C)C(CCC(C)OC(=O)c4cccs4)[C@@H]3C[C@H]12` (some centres undefined) [CARABRYL 2-THIOPHENECARBOXYLATE], the IC50 amounted to 30.8 µg/mL (≈ 85.5 µM).

With `C=C1C(=O)O[C@@H]2C[C@]3(C)C(CCC(C)OC(=O)c4ccc(OC)c(OC)c4)[C@@H]3C[C@H]12` (some centres undefined) [CARABRYL 3,4-DIMETHOXYBENZOATE], the IC50 was 33 µg/mL (≈ 79.5 µM).

As to `C=C1C(=O)O[C@@H]2C[C@]3(C)C(CCC(C)OC(=O)c4cccc(Br)c4)[C@@H]3C[C@H]12` (some centres undefined) [CARABRYL 3-BROMOBENZOATE], the IC50 was 36.7 µg/mL (≈ 84.7 µM).

`C=C1C(=O)O[C@@H]2C[C@]3(C)C(CCC(C)OC(=O)c4cccc(Cl)c4)[C@@H]3C[C@H]12` (some centres undefined) [CARABRYL 3-CHLOROBENZOATE]: the IC50 is 26.7 µg/mL (≈ 68.7 µM).

Regarding `C=C1C(=O)O[C@@H]2C[C@]3(C)C(CCC(C)OC(=O)c4cccc(F)c4)[C@@H]3C[C@H]12` (some centres undefined) [CARABRYL 3-FLUOROBENZOATE], the IC50 came out at 30.4 µg/mL (≈ 81.7 µM).

Regarding `C=C1C(=O)O[C@@H]2C[C@]3(C)C(CCC(C)OC(=O)CCc4c[nH]c5ccccc45)[C@@H]3C[C@H]12` (some centres undefined) [CARABRYL 3-INDOLEPROPIONATE], the IC50 is 12.8 µg/mL (≈ 30.4 µM).

For `C=C1C(=O)O[C@@H]2C[C@]3(C)C(CCC(C)OC(=O)c4cccc(OC)c4)[C@@H]3C[C@H]12` (some centres undefined) [CARABRYL 3-METHOXYBENZOATE], the IC50 was determined as 49.4 µg/mL (≈ 129 µM).

For `C=C1C(=O)O[C@@H]2C[C@]3(C)C(CCC(C)OC(=O)/C=C/c4ccccc4)[C@@H]3C[C@H]12` (some centres undefined) [CARABRYL 3-PHENYLACRYLATE], the IC50 worked out at 33.2 µg/mL (≈ 87.3 µM).

Turning to `C=C1C(=O)O[C@@H]2C[C@]3(C)C(CCC(C)OC(=O)CCc4ccccc4)[C@@H]3C[C@H]12` (some centres undefined) [CARABRYL 3-PHENYLPROPANOATE], the IC50 was 13.2 µg/mL (≈ 34.6 µM).

`C=C1C(=O)O[C@@H]2C[C@]3(C)C(CCC(C)OC(=O)c4ccc(Br)cc4)[C@@H]3C[C@H]12` (some centres undefined) [CARABRYL 4-BROMOBENZOATE]: the IC50 was 31.3 µg/mL (≈ 72.2 µM).

With `C=C1C(=O)O[C@@H]2C[C@]3(C)C(CCC(C)OC(=O)Cc4ccc(Br)cc4)[C@@H]3C[C@H]12` (some centres undefined) [CARABRYL 4-BROMOPHENYLACETATE], the IC50 was found to be 44.4 µg/mL (≈ 99.3 µM).

Regarding `C=C1C(=O)O[C@@H]2C[C@]3(C)C(CCC(C)OC(=O)c4ccc(Cl)cc4)[C@@H]3C[C@H]12` (some centres undefined) [CARABRYL 4-CHLOROBENZOATE], the IC50 was 31.8 µg/mL (≈ 81.8 µM).

For `C=C1C(=O)O[C@@H]2C[C@]3(C)C(CCC(C)OC(=O)c4ccc(C#N)cc4)[C@@H]3C[C@H]12` (some centres undefined) [CARABRYL 4-CYANOBENZOATE], the IC50 worked out at 2.7 µg/mL (≈ 7.12 µM).

Take `C=C1C(=O)O[C@@H]2C[C@]3(C)C(CCC(C)OC(=O)c4ccc(F)cc4)[C@@H]3C[C@H]12` (some centres undefined) [CARABRYL 4-FLUOROBENZOATE]: the IC50 was 21.2 µg/mL (≈ 57 µM).

Take `C=C1C(=O)O[C@@H]2C[C@]3(C)C(CCC(C)OC(=O)c4ccc(I)cc4)[C@@H]3C[C@H]12` (some centres undefined) [CARABRYL 4-IODOBENZOATE]: the IC50 came out at 33.5 µg/mL (≈ 69.7 µM).

As for `C=C1C(=O)O[C@@H]2C[C@]3(C)C(CCC(C)OC(=O)c4ccc(C(C)C)cc4)[C@@H]3C[C@H]12` (some centres undefined) [CARABRYL 4-ISOPROPYLBENZOATE], the IC50 is 2.82 µg/mL (≈ 7.11 µM).

In the case of `C=C1C(=O)O[C@@H]2C[C@]3(C)C(CCC(C)OC(=O)c4ccc(OC)cc4)[C@@H]3C[C@H]12` (some centres undefined) [CARABRYL 4-METHOXYBENZOATE], the IC50 was 47.5 µg/mL (≈ 123 µM).

`C=C1C(=O)O[C@@H]2C[C@]3(C)C(CCC(C)OC(C)=O)[C@@H]3C[C@H]12` (some centres undefined) [CARABRYL ACETATE]: the IC50 came out at 10.8 µg/mL.

With `C=C1C(=O)O[C@@H]2C[C@]3(C)C(CCC(C)OC(=O)Cc4cccc5ccccc45)[C@@H]3C[C@H]12` (stereo partly drawn) [CARABRYL ALPHA-NAPHTHYLACETATE], the IC50 was determined as 30.3 µg/mL (≈ 72.3 µM).

For `C=C1C(=O)O[C@@H]2C[C@]3(C)C(CCC(C)OC(=O)c4cccc5ccccc45)[C@@H]3C[C@H]12` (stereo partly drawn) [CARABRYL ALPHA-NAPHTHYLCARBOXYLATE], the IC50 is 23.3 µg/mL (≈ 57.6 µM).

In the case of `C=C1C(=O)O[C@@H]2C[C@]3(C)C(CCC(C)OC(=O)CCl)[C@@H]3C[C@H]12` (some centres undefined) [CARABRYL CHLOROACETATE], the IC50 amounted to 4.51 µg/mL (≈ 13.8 µM).

Turning to `C=C1C(=O)O[C@@H]2C[C@]3(C)C(CCC(C)OC(=O)c4ccncc4)[C@@H]3C[C@H]12` (some centres undefined) [CARABRYL ISONICOTINATE], the IC50 was determined as 4.31 µg/mL (≈ 12.1 µM).

With `C=C1C(=O)O[C@@H]2C[C@]3(C)C(CCC(C)OC(=O)CCCCCCCCCCC)[C@@H]3C[C@H]12` (some centres undefined) [CARABRYL LAURATE], the IC50 was 33.6 µg/mL (≈ 77.7 µM).

For `C=C1C(=O)O[C@@H]2C[C@]3(C)C(CCC(C)OC(=O)CCC)[C@@H]3C[C@H]12` (some centres undefined) [CARABRYL N-BUTYRATE], the IC50 stood at 20.8 µg/mL (≈ 65 µM).

With `C=C1C(=O)O[C@@H]2C[C@]3(C)C(CCC(C)OC(=O)CCCC)[C@@H]3C[C@H]12` (some centres undefined) [CARABRYL N-PENTANOATE], the IC50 is 31.2 µg/mL (≈ 93.3 µM).

As to `C=C1C(=O)O[C@@H]2C[C@]3(C)C(CCC(C)OC(=O)c4cccnc4)[C@@H]3C[C@H]12` (some centres undefined) [CARABRYL NICOTINATE], the IC50 turned out to be 8.26 µg/mL (≈ 23.2 µM).

In the case of `C=C1C(=O)O[C@@H]2C[C@]3(C)C(CCC(C)OC(=O)CC)[C@@H]3C[C@H]12` (some centres undefined) [CARABRYL PROPANOATE], the IC50 is 23.3 µg/mL (≈ 76 µM).

`N#Cc1c(Cl)c(Cl)c(Cl)c(C#N)c1Cl` [CHLOROTHALONIL]: the IC50 worked out at 0.87 µg/mL (≈ 3.27 µM).
